Assay outcomes deposited in PubChem by several laboratories.
Jurkat NFkB inh = inhibitors of induced NF-kB luciferase reporter, primary screen, TCR NF-kB activation inhibitor project, cell-based, luminescence, uHTS; Jurkat, PMA/ionomycin-induced NF-kB luciferase reporter; inhibition, % at 4 µM; hit rate 0.53% among 330,000; AID 435003, 2010; in the data active means inhibition above about 50%
IMP-1 inh = IMP-1 metallo-beta-lactamase inhibitors, primary screen, biochemical, epi-absorbance readout, Pseudomonas aeruginosa enzyme; inhibition, % at 5.6 µM; purified IMP-1, nitrocefin hydrolysis, epi-absorbance fluorescence; metallo-beta-lactamase IMP-1 (Pseudomonas aeruginosa); hit rate 0.45% among 290,000;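 active means inhibition above the mean plus 3 SD of all compounds in the same screening run, cut at about 4.5% in these data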;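 further: 0% = IMP-1 with DMSO and 100% = DMSO wells lacking enzyme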
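System – purified recombinant IMP-1 beta-lactamase · Input – IMP-1 dispensed at 0.2 nM · Timing – 15 min preincubation plus 25 min reaction at 25 °C · Signal – Epi-absorbance fluorescence, 480 nm excitation, 530 nm emission · Measure – percent IMP-1 inhibition derived from blank-referenced optical density · Controls – Enzyme-plus-DMSO low control, enzyme-free DMSO high control · Replication – singlicate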
aSyn 5UTR inh = MLPCN primary screen, SNCA 5' untranslated region | alpha-synuclein 5'UTR reporter, inhibitor activity | inhibition, % (tested at 7.5 µM) | hit rate 0.82% among 300,000; in the data active means inhibition above about 60%;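 further: H4 neuroglioblastoma cells stably carrying SNCA 5'UTR luciferase fusion; 0% = DMSO wells and 100% = positive control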
VIM-2 inhibitor = VIM-2 metallo-beta-lactamase inhibitors, primary screen, biochemical, epi-absorbance readout, Pseudomonas aeruginosa enzyme | purified VIM-2, nitrocefin hydrolysis, epi-absorbance fluorescence | inhibition, % at 5.6 µM | hit rate 0.89% among 290,000;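 active means inhibition above the mean of all tested compounds plus 3 SD, cutoff set per screening run, cut at about 7.5% in these data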;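 further: red hydrolysis product quenches plate fluorescence so inhibitors raise well fluorescence; 0% = enzyme with DMSO and 100% = DMSO without enzyme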
Mdm2-MdmX inh = inhibitors of human Mdm2-MdmX association, primary screen, cell-based, luminescence, split luciferase, SaOS-2, uHTS | Protein Mdm4 (Homo sapiens) + E3 ubiquitin-protein ligase Mdm2 (Homo sapiens), … | AID 485346, 2010 | SaOS-2 split-luciferase Mdm2/MdmX complementation | hit rate 3% among 330,000 | inhibition, % at 8 µM;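 active means inhibition of at least 50% at 8 µM in the primary screen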
Target sequence (O15151 whole entry, looked up): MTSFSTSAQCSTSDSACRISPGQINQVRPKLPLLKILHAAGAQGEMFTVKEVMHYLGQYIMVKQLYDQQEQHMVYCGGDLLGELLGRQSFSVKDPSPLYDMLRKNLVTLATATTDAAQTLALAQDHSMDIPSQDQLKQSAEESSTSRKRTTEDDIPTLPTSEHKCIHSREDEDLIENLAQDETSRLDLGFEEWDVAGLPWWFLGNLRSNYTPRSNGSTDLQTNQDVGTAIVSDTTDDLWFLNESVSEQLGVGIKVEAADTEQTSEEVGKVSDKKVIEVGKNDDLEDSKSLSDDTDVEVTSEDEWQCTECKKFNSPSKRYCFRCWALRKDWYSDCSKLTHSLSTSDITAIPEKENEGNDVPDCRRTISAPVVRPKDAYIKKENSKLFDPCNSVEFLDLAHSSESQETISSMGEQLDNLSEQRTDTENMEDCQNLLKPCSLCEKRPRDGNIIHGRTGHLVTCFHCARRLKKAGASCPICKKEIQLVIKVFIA
Target sequence (Q00987 whole entry, looked up): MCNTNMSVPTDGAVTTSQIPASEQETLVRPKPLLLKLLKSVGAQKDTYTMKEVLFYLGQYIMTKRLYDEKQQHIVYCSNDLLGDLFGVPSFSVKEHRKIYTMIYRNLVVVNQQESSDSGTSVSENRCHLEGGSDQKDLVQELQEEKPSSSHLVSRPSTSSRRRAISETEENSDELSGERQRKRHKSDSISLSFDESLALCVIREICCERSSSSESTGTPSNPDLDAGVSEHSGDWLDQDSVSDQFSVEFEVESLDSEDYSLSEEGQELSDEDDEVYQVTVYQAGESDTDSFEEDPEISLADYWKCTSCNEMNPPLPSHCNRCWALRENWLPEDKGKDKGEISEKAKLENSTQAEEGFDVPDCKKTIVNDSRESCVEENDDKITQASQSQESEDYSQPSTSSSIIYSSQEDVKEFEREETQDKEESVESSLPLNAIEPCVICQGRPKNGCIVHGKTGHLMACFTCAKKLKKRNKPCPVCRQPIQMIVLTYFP
697 NFkB inh = inhibitors of PMA/ionomycin-induced NF-kB reporter, 697 cells, primary screen, B-cell NF-kB inhibitor project, cell-based, luminescence, uHTS; hit rate 0.33% among 330,000; inhibition, % at 4 µM; 697 B-cell NF-kB luciferase reporter, 16 h; in the data active means inhibition above about 35%
Mdm2 MdmX conf = Mdm2-MdmX complex disruptors, retested hits, confirmation, luminescence, single concentration; shares compounds with Mdm2-MdmX inh; Mdm2-MdmX binding, luminescent assay; inhibition, % at 8 µM; hit rate 55% among 10,000; in the data active means inhibition above about 40%
FLuc counter = full-length luciferase signal inhibition, confirmation, counter-screen for Mdm2/MdmX interaction inhibitor project, cell-based, single concentration, SaOS-2. shares compounds with Mdm2-MdmX inh. SaOS-2 full-length luciferase counterscreen, luminescence. inhibition, % at 8 µM. hit rate 77% among 6,200;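 active means mean inhibition at 8 µM reaching about 37%, which flags the compound as non-specific, limit read from the data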;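 further: p53-null SaOS-2 cells with luciferase driven by a doxycycline-inducible promoter; compound on cells about two nights before reading with doxycycline added after day one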
Starred values were filed as active, the others as inactive; / = no result shown. Shown are actives, neighbours in structure and some others; about 4.7% of the full set was active somewhere.

SMILES	Jurkat NFkB inh	IMP-1 inh	aSyn 5UTR inh	VIM-2 inhibitor	Mdm2-MdmX inh	697 NFkB inh	Mdm2 MdmX conf	FLuc counter
CCc1ccc(CN(C)C(=O)C2=CC=CN3CCS(=O)(=O)N=C23)cc1	4	/	/	/	-4	-20	/	/
O=c1cnnc(N/N=C/c2ccccn2)[nH]1	43	-4	75*	-3	82*	-6	88*	53*
Cc1ccc(Nc2c(-c3ccccn3)nc3cccc(C)n23)cc1	12	-6	14	-3	87*	5	91*	21
Cc1ccc(NC(=O)C2CCCN2C(=O)OCc2ccccc2)c(O)c1 (configuration not stated)	13	-2	-58	-4	17	-14	/	/
O=C(COc1ccc(Cl)cc1)N1CCN(C(=O)c2ccccc2F)CC1	8	0	15	-1	-6	15	/	/
CCCc1nc(C)cc(N2CCN(c3ccccc3)CC2)n1	-15	-2	-15	2	-29	-13	/	/
O=C1C(=O)c2ccccc2C(O)=C1C1CCC(c2ccc(Cl)cc2)CC1 (configuration not stated)	15	/	/	/	90*	16	27	/
COc1ccc(C(=O)c2cc([N+](=O)[O-])ccc2N2CCCC2)cc1	47	-1	7	0	50*	-32	64*	53*
CCCn1c(Nc2nc3ccccc3n2C)nc2ccccc21	15	-4	-12	-4	90*	-5	100*	53*
Cc1ccccc1N=Nc1c(C)[nH]n(-c2ccccc2)c1=O	/	-2	/	-3	/	/	/	/
CCC(NC(=S)NC1CCCCC1)c1ccc(C)cc1 (configuration not stated)	4	-1	16	-4	21	-19	/	/
CN(C)S(=O)(=O)c1cccc(NC(=O)c2ccc(COc3ccccc3)cc2)c1	43	-2	-11	-2	22	-18	/	/
Cc1ccc(C)c(S(=O)(=O)N2CCCCC2CCNC(=O)C(=O)NCc2ccncc2)c1 (configuration not stated)	-9	/	34	/	12	23	/	/
Nc1ncnc2c1ncn2[C@@H]1O[C@H](CNC(=O)[C@@H]2CCCN2S(=O)(=O)c2ccc(F)cc2)[C@@H](O)[C@H]1O	/	/	/	/	21	17	/	/
O=C(Cc1ccc2c(c1)OCCO2)c1c(O)cc(O)cc1O	-5	-2	-44	-1	26	-24	/	/
Cc1ccc(-c2nnn(CC(=O)Nc3ccc(S(=O)(=O)N4CCC(C)CC4)cc3)n2)cc1	6	-1	18	1	52*	-14	26	/
CCOc1ncccc1C(=O)Nc1ccc(OC)c(S(=O)(=O)N2CCOCC2)c1	21	/	/	/	12	24	/	/
CCCN1C(=O)C(=O)c2cc(Cl)ccc21	5	/	/	/	73*	-1	67*	45*
Cc1sc2ncnc(N3CCC(C(=O)Nc4sc5c(c4C(N)=O)CCC(C)C5)CC3)c2c1C (configuration not stated)	12	/	/	/	62*	-34	70*	42*
O=C(Cn1c(=O)oc2ccc(Cl)cc21)Nc1ccon1	18	0	-4	-1	9	8	/	/
Cc1ccc2nc(-c3ccccc3)nc(SC(C)C(=O)NCc3cccs3)c2c1 (configuration not stated)	-11	-1	13	1	63*	-14	-10	/
Cc1ccc(C(=O)N/C(=C/c2cccnc2)C(=O)N2CCCCCC2)cc1	2	-1	2	-1	8	-1	/	/
COC(=O)C1=C(CCc2ccccc2)NC(=O)NC1c1ccc(Cl)cc1 (configuration not stated)	33	/	28	/	-2	3	/	/
COc1ccc(-c2csc(N(CCCN(C)C)C(=O)c3ccccc3Cl)n2)cc1	-1	-2	-14	1	71*	-12	49*	84*
Cc1ccc(S(=O)(=O)c2c(C)nn(C(C)(C)C)c2OC(=O)c2ccco2)cc1	7	-3	26	-3	9	7	/	/
SMILES	Jurkat NFkB inh	IMP-1 inh	aSyn 5UTR inh	VIM-2 inhibitor	Mdm2-MdmX inh	697 NFkB inh	Mdm2 MdmX conf	FLuc counter
COc1ccc(-c2ccc([C@H]3[C@H]4C=CC[C@@H](C)[C@@H]4C(=O)N3Cc3ccccc3)c(F)c2)cc1	15	/	14	/	30	10	/	/
C/C=C(/C)C(=O)OC1CC(C)(C)C[C@H]2C3=CC[C@@H]4[C@@]5(C)CCC(O[C@@H]6O[C@@H](C(=O)O)[C@@H](O)C(O[C@@H]7OC[C@H](O)[C@@H](O)[C@@H]7O[C@@H]7OC(CO)C(O)[C@@H](O)[C@@H]7O)C6O[C@@H]6OC(CO)C(O)C(O)C6O)[C@@](C)(CO)[C@@H]5CC[C@]4(C)[C@]3(C)CC(O)[C@@]12CO (some centres not stated)	0	/	/	/	94*	6	48*	17
COc1cc(-c2nnc(NC(=O)CCS(=O)(=O)c3ccccc3)o2)cc(OC)c1OC	-9	/	-3	/	79*	16	65*	63*
N/C(=N\OC(=O)c1cccc2ccccc12)c1ccc(Br)cc1	-14	-4	-18	-4	98*	-15	80*	94*
CC(OC(=O)c1ccco1)C(=O)Nc1ccc(Cl)cn1 (configuration not stated)	5	-1	-2	0	7	9	/	/
COc1ccc(NS(=O)(=O)c2cc(NC(=O)c3ccc(=O)[nH]n3)ccc2C)cc1	45	/	/	/	52*	-18	46*	65*
COc1cc(-c2noc(C)c2C#CC2(O)CCCCC2)cc(OC)c1OC	-3	-2	14	-1	61*	18	43*	84*
CC1=CC(=O)C(C(C)C)=C/C1=N/OC(=O)c1cccc([N+](=O)[O-])c1	-2	-1	-3	-2	29	-1	/	/
Cc1ccc(NC(=O)c2c(C)noc2-c2snnc2C)cc1	16	-2	-13	-2	2	19	/	/
CCOc1ccccc1NC(=O)c1ccc(C(=O)Nc2ccccc2OCC)nc1	-5	-3	19	-1	91*	-7	10	/
COc1ccccc1-c1nc2c(c(SCC(=O)N3CCCCC3)n1)Cc1c(CO)cnc(C)c1O2	0	2	2	1	14	5	/	/
CC(=O)Nc1ccc(Nc2cc(C)nc3c(-c4ccccc4)c(C)nn23)cc1	2	-2	8	6	40	-4	/	/
